# Scp-1 inhibitor – Scp-1 phosphatase inhibitors, primary screen, biochemical, colorimetric, uHTS. hit rate 0.88% among 340,000. inhibition, % at 20 µM. Carboxy-terminal domain RNA polymerase II polypeptide A small phosphatase 1 (Homo …. Recombinant Scp1, phosphopeptide, malachite green phosphate absorbance;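 active = inhibition above about 50% at 20 µM, limit read from the data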
# Target sequence (Q9GZU7 76-261 limits assumed): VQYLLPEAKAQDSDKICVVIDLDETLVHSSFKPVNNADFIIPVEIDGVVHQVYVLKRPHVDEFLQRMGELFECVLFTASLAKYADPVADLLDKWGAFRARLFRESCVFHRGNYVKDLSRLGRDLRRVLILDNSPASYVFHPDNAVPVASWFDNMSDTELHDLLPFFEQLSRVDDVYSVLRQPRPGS
#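 System: SCP-1 catalytic domain; Reagent: Phospho 17-mer peptide substrate; Doses: one concentration, 20 µM, with 1.0% DMSO; Incubation: 45 min room-temperature reaction, 5 min colour, 30 min stabiliser; Signal: Phosphate-binding colour reagent, absorbance read at 630 nm.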
# Rpn11 inh – Rpn11 (PSMD14) deubiquitinase inhibitors, primary screen, biochemical, fluorescence polarization, uHTS; human 26S proteasome, Ub4-pepOG fluorescence polarization; 20S core pre-blocked with epoxomicin; inhibition, % at 20 µM; hit rate 0.59% among 360,000; AID 588493, 2011;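 active = inhibition at 20 µM, scaled to each plate's controls, above about 33%, limit read from the data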
# LMPTP inh – LMPTP phosphatase inhibitors, primary screen, biochemical, fluorescence intensity, uHTS; Low molecular weight phosphotyrosine protein phosphatase (Homo sapiens), P24666; recombinant LMPTP-A, OMFP fluorogenic substrate; inhibition, % at 20 µM; hit rate 0.22% among 360,000; AID 651560, 2012;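 active = compounds that cut the enzyme signal by at least half of the control window in the single-dose screen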
# Target sequence (P24666 whole entry, looked up): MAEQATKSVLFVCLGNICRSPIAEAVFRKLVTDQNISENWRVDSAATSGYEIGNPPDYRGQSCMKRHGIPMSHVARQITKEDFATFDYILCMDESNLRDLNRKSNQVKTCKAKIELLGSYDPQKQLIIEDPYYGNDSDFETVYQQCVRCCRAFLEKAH
#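 Material: LMPTP-A; amount: 0.625 nM enzyme; doses: single 20 µM dose; times: reaction 50 min, room temperature, dark; technique: fluorescence intensity of OMFP turnover product; benchmarks: no-enzyme and uninhibited controls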
# SUMO1 PPI mod – modulators of SUMO1 protein-protein interactions, primary screen, biochemical, uHTS; Small ubiquitin-related modifier 1 (Homo sapiens), P63165; SUMO1 binding to a labelled peptide, TR-FRET, 1 h; AID 602429, 2012; inhibition, % at 20 µM; hit rate 0.33% among 360,000; in the data active = inhibition above about 37%
# Target sequence (P63165 whole entry, looked up): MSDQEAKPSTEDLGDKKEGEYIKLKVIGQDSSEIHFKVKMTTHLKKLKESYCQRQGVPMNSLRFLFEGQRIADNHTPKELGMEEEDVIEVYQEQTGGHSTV
# DNMT1 inh – human DNMT1 methyltransferase inhibitors, primary screen, biochemical, molecular beacon, fluorescence, HinP1I cleavage, uHTS; DNA (cytosine-5)-methyltransferase 1 (Homo sapiens), P26358; inhibition (reported as % activation of signal), % at 10 µM; hit rate 0.83% among 360,000; AID 588458, 2011; in the data active = inhibition above about 50%
# STEP block – STEP phosphatase inhibitors, primary screen, biochemical, fluorescence intensity, uHTS; Tyrosine-protein phosphatase non-receptor type 5 (Homo sapiens), P54829; recombinant STEP, OMFP fluorogenic substrate; inhibition, % at 20 µM; hit rate 0.25% among 360,000; AID 588621, 2011;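 active = inhibition at 20 µM, scaled per plate between control wells, above about 37%, limit read from the data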
#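 Assay system: isolated STEP enzyme / Timing: 20 min at room temperature, dark / Doses: 20 µM, 1% DMSO / Technique: fluorescence intensity, excitation 480 nm, emission 540 nm / Reagent: fluorogenic phosphatase substrate OMFP at 25 µM final / Measure: percent inhibition scaled to no-enzyme and uninhibited-enzyme controls, plate-pattern corrected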
# A number is an active result; – = inactive; · = not tested or not shown; + = active, no number; ! = not active in a repeat. The list is not random: actives were taken first. Their share in the collection is about 2.3%.
SMILES,Scp-1 inhibitor,Rpn11 inh,LMPTP inh,SUMO1 PPI mod,DNMT1 inh,STEP block
Cc1c(Br)cccc1NC(=O)C1(C)CCN1CCc1ccccc1 (stereo unspecified),·,–,–,–,–,–
O=C(CN1C(=O)NC2(CCCCC2)C1=O)N1CCN(S(=O)(=O)/C=C/c2ccccc2)CC1,–,–,–,–,–,–
Cc1cc2nc3c(=O)[nH]c(=O)[nH]c3nc2c([N+](=O)[O-])c1N,72.5,–,–,100.0,110.5,–
COC(=O)Oc1nsnc1N1CCOCC1,70,–,–,–,–,–
CCn1c(SCC(=O)Nc2ccc(C)cc2)nnc1-c1ccc(O)cc1,–,–,–,43.5,–,–
COc1cc(CN2CCNC(=O)C2CC(=O)N(C)CCN2CCOCC2)cc(OC)c1 (stereo unspecified),–,–,–,–,–,–
CNc1nc(NC)c2cn[nH]c2n1,–,–,63,–,–,–
COCCN1C(=O)CCC1(C)C(=O)NC1CCCCC1 (stereo unspecified),·,–,–,–,–,–
CN(C)c1cc2c(cc1NC(=O)c1ccccc1Cl)n(C)c(=O)n2C,–,–,–,–,–,–
S=C1Cc2ccccc2N1,–,–,–,76.6,83.3,–
C=CCc1cccc2cc(C(=O)Nc3ccc(S(=O)(=O)Nc4nnc(CC)s4)cc3)c(=O)oc12,100.6,–,–,–,–,90.6
Cc1ccc(C)n1Cc1ccc(C(=O)O)cc1,114,–,–,–,106,93
CC(=O)c1ccc(NC(=O)c2ccc3nc(-c4ccco4)c(-c4ccco4)nc3c2)cc1,83.3,–,86.1,95.9,123.2,89.1
Nc1c(/C=C2/C=CC(=O)C(O)=C2)c(=O)nc2sc(CC(=O)N3CCCCC3)nn12,72.5,·,65.0,45.2,81.3,–
C#CCOCCOCCOCCNc1nc(N2CCN(C(=O)CCCCCCCCCCNC(=O)[C@H](CCCCN)n3cc(CCO)nn3)CC2)nc(N2CCN(C(=O)CCCCCCCCCCNC(=O)[C@H](CCCN=C(N)N)n3cc(C[C@@H](C)CC)nn3)CC2)n1,–,77.4,–,90.1,–,–
O=C1CCCN1CCC1CCN(C2CC(=O)N(c3ccc(Cl)cc3)C2=O)CC1 (stereo unspecified),–,–,–,–,–,–
O=C1CCCN1CCCNc1nc(NCc2cccs2)nc2ccsc12,·,–,74.0,–,–,–
Nc1c(C(=O)Nc2ccc(Br)cc2)sc2nc(N3CCOCC3)c3c(c12)CCCC3,·,–,–,–,50.1,–
Cc1ccc(C)c(OCC(=O)N2CCN(c3ncccn3)CC2)c1,–,–,–,–,–,–
Nc1nc(-c2ccco2)cs1,–,–,–,–,–,–
c1ccc(-c2nc(NCc3cccnc3)c3ccccc3n2)cc1,–,–,58,–,–,–
Cc1[nH]ccc(=O)c1Cc1c(Cl)cccc1Cl,–,–,78,–,–,–
Cc1ccc(-c2[nH]c3cc(C(=O)NCCCn4ccnc4)ccc3c(=O)c2O)cc1,–,–,51,–,–,–
FC(F)(F)Oc1ccc(NC(=S)Nc2ccc(OC(F)(F)F)cc2)cc1,–,–,–,–,–,–
CC(C)n1cnc2c(Nc3ccc(C(=O)O)cc3)nc(Cl)nc21,–,–,–,–,–,–
SMILES,Scp-1 inhibitor,Rpn11 inh,LMPTP inh,SUMO1 PPI mod,DNMT1 inh,STEP block
Cn1cnnc1SCC(=O)Nc1ncc([N+](=O)[O-])s1,74.7,–,–,–,83.7,–
COCc1ccc(C(=O)NC2CCCc3c2cnn3-c2cc(C)cc(C)c2)s1 (stereo unspecified),–,–,–,–,–,–
Nc1c(C=C2C=CC(=O)C=C2)c(=O)nc2sc(CC(=O)N3CCCCC3)nn12,–,–,–,–,–,–
CC(C)OC(=O)/C(C#N)=C/c1ccc(-c2ccc(SC(F)F)cc2)o1,–,57,–,–,–,–
CC1=Nc2ccccc2/C1=C/c1nc(-c2ccc(C)s2)oc1O,–,·,–,–,–,–
Cc1nc2cc(NC(=O)c3ccc(Br)s3)ccc2s1,–,–,–,–,–,41
CCN(CC(O)Cn1c2ccccc2c2ccccc21)S(=O)(=O)c1ccc(C)cc1 (stereo unspecified),–,–,–,–,–,–
Cc1c(C(=O)O)cccc1[N+](=O)[O-],–,–,–,–,–,–
C[N+](C)(C)CCN1CCc2ccccc21,·,·,–,–,·,·
COc1ccc(NC(=O)CSc2ncccn2)cc1S(=O)(=O)N1CCCCC1,–,–,–,–,–,–
CCOC(=O)CCC(NC(=O)c1cncc(O)c1)C(=O)OCC (stereo unspecified),–,–,–,–,–,–
Cn1c(=NC(=O)C2CCN(S(=O)(=O)c3cccs3)CC2)sc2ccccc21,–,–,–,43.3!,–,–
Cn1nc(C(C)(C)C)cc1C(=O)N1CCCCC1c1cc(C(=O)NCc2cccnc2)no1 (stereo unspecified),·,–,–,–,–,–
CCN(CC)c1ccc2cc(-c3nc4ccccc4[nH]3)c(=O)oc2c1,–,–,–,–,+,–
Cc1ccc(-c2nc(NCc3cccnc3)c3ccccc3n2)cc1,–,–,63,–,–,–
CN1CCN(c2nc(C(N)=O)cc(-c3ccccc3)n2)CC1,–,39.4,–,–,–,–
CN(C)S(=O)(=O)Nc1ccccc1F,–,–,–,–,–,–
OC1CCN(Cc2nc(Cc3ccccc3Cl)no2)CC1,–,–,–,45,–,–
O=C(Nc1ccc(F)cc1)C(c1ccnc2ccccc12)N1CCN(CC(=O)N2CCCC2)CC1 (stereo unspecified),·,·,–,–,·,·
Cc1ccc(S(=O)(=O)NCc2cccnc2)cc1C(=O)NC1CCCCC1,–,–,–,–,–,–
COCCN(C(=O)COC(=O)c1cc2c(s1)CCC2)c1c(N)n(Cc2ccccc2)c(=O)[nH]c1=O,88,·,72,112,101,96
Cc1c(C(=O)NCc2cccc([N+](=O)[O-])c2)sc(=O)n1Cc1ccccc1F,·,–,–,–,–,–
COc1ccc(Br)cc1S(=O)(=O)NCCc1cccs1,–,–,–,–,–,–

# Bioassay records (PubChem)
